Source: ChEMBL document CHEMBL4334541, “Nicotinamide Phosphoribosyltransferase (NAMPT) Is a New Target of Antitumor Agent Chidamide” (ACS Med Chem Lett, 2020)
Calls of active or inactive are those of the source. The rule behind the calls is not given here.

Legend:
[1] = target: T1, Nicotinamide phosphoribosyltransferase (Homo sapiens, UniProt P43490); test: Inhibition of NAMPT in human HEL cells assessed as decrease in cellular NAD+ level after 24 hrs in presence of NA by MTT assay; assay type: cell-based
How it was run: (§1)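 Rescue test in HCT116, K562, HL60 and HEL cells, with NA supplemented at 4 μM alongside compound treatment.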
Target sequence in this assay (P43490 whole entry, looked up): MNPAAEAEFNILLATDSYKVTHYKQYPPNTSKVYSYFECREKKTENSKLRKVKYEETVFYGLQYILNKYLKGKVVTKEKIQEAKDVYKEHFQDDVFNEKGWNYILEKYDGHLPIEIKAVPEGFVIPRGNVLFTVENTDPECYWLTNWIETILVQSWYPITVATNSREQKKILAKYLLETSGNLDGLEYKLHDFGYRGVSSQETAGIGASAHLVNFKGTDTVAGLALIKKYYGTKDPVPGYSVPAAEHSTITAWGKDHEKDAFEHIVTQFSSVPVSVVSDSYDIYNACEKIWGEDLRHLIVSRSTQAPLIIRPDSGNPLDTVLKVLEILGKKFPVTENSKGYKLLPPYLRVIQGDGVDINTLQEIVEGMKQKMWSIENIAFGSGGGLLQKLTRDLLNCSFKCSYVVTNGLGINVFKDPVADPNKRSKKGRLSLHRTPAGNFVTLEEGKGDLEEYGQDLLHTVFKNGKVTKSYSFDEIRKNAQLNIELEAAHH

[2] = target: T1, Nicotinamide phosphoribosyltransferase; test: Inhibition of NAMPT in human HCT116 cells assessed as decrease in cellular NAD+ level after 24 hrs in presence of NMN by MTT assay; assay type: cell-based
How it was run: (§2)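 Rescue test in HCT116, K562, HL60 and HEL cells, with NMN supplemented at 10 μM alongside compound treatment.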
Target sequence in this assay (P43490 whole entry, looked up): as above

[3] = target: T1, Nicotinamide phosphoribosyltransferase; test: Inhibition of NAMPT in human K562 cells assessed as decrease in cellular NAD+ level after 24 hrs in presence of NMN by MTT assay; assay type: cell-based; how it was run: as §2
Target sequence in this assay (P43490 whole entry, looked up): as above

K562 [4] = test: Antiproliferative activity against human K562 cells assessed as reduction in cell viability after 72 hrs by CCK8 assay; assay type: functional, cell-based; settings: K562, 72 h
HL-60 [5] = test: Antiproliferative activity against human HL60 cells NAMPT deficient assessed as reduction in cell viability after 72 hrs by CCK8 assay; assay type: functional, cell-based; settings: HL-60, 72 h
How it was run: (§3)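 NAMPT-deficient cells were generated by siRNA knockdown of NAMPT before cytotoxicity testing.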

HL-60 [6] = test: Antiproliferative activity against human HL60 cells assessed as reduction in cell viability after 72 hrs by CCK8 assay; assay type: functional, cell-based; settings: HL-60, 72 h
[7] = target: T1, Nicotinamide phosphoribosyltransferase; test: Inhibition of NAMPT in human HL60 cells assessed as decrease in cellular NAD+ level after 24 hrs in presence of NA by MTT assay; assay type: cell-based; how it was run: as §1
Target sequence in this assay (P43490 whole entry, looked up): as above

HEL [8] = test: Antiproliferative activity against human HEL cells assessed as reduction in cell viability after 72 hrs by CCK8 assay; assay type: functional, cell-based
[9] = target: T1, Nicotinamide phosphoribosyltransferase; test: Inhibition of NAMPT in human HEL cells assessed as decrease in cellular NAD+ level after 24 hrs in presence of NMN by MTT assay; assay type: cell-based; how it was run: as §2
Target sequence in this assay (P43490 whole entry, looked up): as above

[10] = target: T1, Nicotinamide phosphoribosyltransferase; test: Inhibition of NAMPT in human HL60 cells assessed as decrease in cellular NAD+ level after 24 hrs in presence of NMN by MTT assay; assay type: cell-based; how it was run: as §2
Target sequence in this assay (P43490 whole entry, looked up): as above

[11] = target: T1, Nicotinamide phosphoribosyltransferase; test: Inhibition of human NAMPT using NAM and PRPP as substrates incubated for 90 mins in presence of NMNAT by fluorometric method
Target sequence in this assay (P43490 whole entry): as the sequence (P43490 whole entry, looked up) above

[12] = target: T1, Nicotinamide phosphoribosyltransferase; test: Inhibition of NAMPT in human K562 cells assessed as decrease in cellular NAD+ level after 24 hrs in presence of NA by MTT assay; assay type: cell-based; how it was run: as §1
HCT-116 [13] = test: Antiproliferative activity against human HCT116 cells NAMPT deficient assessed as reduction in cell viability after 72 hrs by CCK8 assay; assay type: functional, cell-based; settings: HCT-116, 72 h; how it was run: as §3
HEL [14] = test: Antiproliferative activity against human HEL cells NAMPT deficient assessed as reduction in cell viability after 72 hrs by CCK8 assay; assay type: functional, cell-based; how it was run: as §3
HCT-116 [15] = test: Antiproliferative activity against human HCT116 cells assessed as reduction in cell viability after 72 hrs by CCK8 assay; assay type: functional, cell-based; settings: HCT-116, 72 h
[16] = target: T1, Nicotinamide phosphoribosyltransferase; test: Inhibition of NAMPT in human HCT116 cells assessed as decrease in cellular NAD+ level after 24 hrs by MTT assay; assay type: cell-based
How it was run: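 Relative cellular NAD+ level in HCT116 cells after 24 h exposure to a range of compound concentrations, compared qualitatively with an untreated control.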

K562 [17] = test: Antiproliferative activity against human K562 cells NAMPT deficient assessed as reduction in cell viability after 72 hrs by CCK8 assay; assay type: functional, cell-based; settings: K562, 72 h; how it was run: as §3
[18] = target: T1, Nicotinamide phosphoribosyltransferase; test: Inhibition of NAMPT in human HCT116 cells assessed as decrease in cellular NAD+ level after 24 hrs in presence of NA by MTT assay; assay type: cell-based; how it was run: as §1

Nc1cc(F)ccc1NC(=O)c1ccc(CNC(=O)/C=C/c2cccnc2)cc1 [TUCIDINOSTAT]
inhibition [1]: inactive | inhibition [2]: inactive | inhibition [3]: inactive | IC50 (K562 [4]): 320 nM | IC50 (HL-60 [5]): 3200 nM | IC50 (HL-60 [6]): 2.2 nM | inhibition [7]: inactive | IC50 (HEL [8]): 13 nM | inhibition [9]: inactive | inhibition [10]: inactive | IC50 [11]: 2100 nM | inhibition [12]: inactive | IC50 (HCT-116 [13]): > 20000 nM | IC50 (HEL [14]): 1800 nM | IC50 (HCT-116 [15]): 340 nM | inhibition [16]: Active | IC50 (K562 [17]): 2400 nM | inhibition [18]: inactive
